HSF1 inh: HSF1 inhibitors in luciferase reporter cells, primary screen, cell-based, NIH3T3, luminescence | NIH3T3-HGL HSE-luciferase, MG132-induced, luminescence 8 h; active compounds read low | activity change, negative = inhibition, % at 7.5 µM (by protocol) | 300,000 tested, 0.77% active;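 active = more than half of replicate wells show activity change below -50%, luminescence cut by over half; inconclusive = some wells, but at most half, below -50%; inactive = no replicate well below -50%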;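 note: luciferase reports HSF-1 transcriptional activity via heat shock element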
AI-2 QS mod: Vibrio harveyi AI-2 quorum sensing modulators, primary screen, JMH597 strain, luminescence/OD600 ratio; 300,000 tested, 0.4% active; activity change, % at 7.5 µM; AID 2094, 2009; Vibrio harveyi JMH597 AI-2 luminescence/OD600 ratio, 9 h; active compounds read low; strain lacks LuxN and CqsS sensors; 0 = neutral-control median; in the data active = activity change below about -75%, passing the limit was not always enough; inconclusive = no clear call, values can overlap the other calls;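 note: luminescence divided by OD600 gain over 9 h not by final OD600 alone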
HCV core dimer: inhibitors of HCV core protein dimerization, primary screen, biochemical, TR-FRET, high-throughput | inhibition, % at 5 µM | 300,000 tested, 0.33% active | TR-FRET GST/Flag-core106 dimerization, 1536-well;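 active = inhibition above the mean of all tested compounds plus 3 SD, set per screening campaign, cut at about 45% in these data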
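Material: GST/Flag-tagged HCV core106 proteins. Incubation: 4 h, 22.5 °C incubation. Read-out basis: inhibition (%) from 671 over 617 nm ratio. Measured by: TR-FRET, excitation 340 nm, emission 617 and 671 nm.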
HSF-1 act: HSF-1 activators, primary screen, NIH3T3-HGL cells, MG132 stress, luminescence, single point; NIH3T3-HGL HSF-1 luciferase reporter, 8 h; 100% = twice DMSO control signal; activation, % at 9 µM; 300,000 tested, 1.7% active; AID 504408, 2011;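 active = mean replicate activation of at least 50% with a set share of replicates each reaching 50%; inconclusive = only one of those two conditions met; inactive = mean below 50% and too few replicates reaching it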
PHOSPHO1 block: PubChem AID 1565; Phosphoethanolamine/phosphocholine phosphatase (Homo sapiens), Q8TCT1; recombinant PHOSPHO1, absorbance phosphatase assay; inhibition, % at 13.3 µM; 290,000 tested, 1.1% active; in the data active = inhibition above about 60%
Target sequence (Q8TCT1 whole entry, looked up): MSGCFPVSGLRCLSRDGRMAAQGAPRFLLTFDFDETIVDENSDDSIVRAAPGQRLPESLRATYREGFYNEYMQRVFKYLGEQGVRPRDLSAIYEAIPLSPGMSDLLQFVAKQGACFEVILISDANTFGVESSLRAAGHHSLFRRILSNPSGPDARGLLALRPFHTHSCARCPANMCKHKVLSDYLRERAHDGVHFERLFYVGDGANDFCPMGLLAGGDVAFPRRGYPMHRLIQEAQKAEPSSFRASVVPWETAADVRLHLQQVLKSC
ALR inh: inhibitors of human ALR sulfhydryl oxidase, primary screen, biochemical, H2O2 detection, HRP-luminol luminescence, single point | 290,000 tested, 3.8% active | inhibition, % (concentration not given with the values) | purified ALR, DTT oxidation | FAD-linked sulfhydryl oxidase ALR (Homo sapiens), P55789 | AID 485317, 2010;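 active = mean replicate inhibition above about 79%, with every replicate also reaching it, limit read from the data; inconclusive = only one of the two criteria met; inactive = mean below limit and not every replicate reaching it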
Target sequence (P55789 whole entry, looked up): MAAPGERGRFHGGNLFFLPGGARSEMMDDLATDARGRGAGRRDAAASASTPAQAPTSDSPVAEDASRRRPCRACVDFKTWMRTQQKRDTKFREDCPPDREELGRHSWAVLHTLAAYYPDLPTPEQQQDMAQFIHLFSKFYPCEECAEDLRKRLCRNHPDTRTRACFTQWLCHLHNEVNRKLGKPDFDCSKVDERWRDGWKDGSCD
Each line names hits and unclear results; the compound was inactive in the other large screens. Only some compounds are listed: those with a hit (about 6.8% of all), similar ones and a draw of the others.

Cc1ccccc1OCc1nc2ccc(S(=O)(=O)N3CCOCC3)cc2[nH]1	PHOSPHO1 block 98 (no result: HSF1 inh, HSF-1 act)
NCCCCC(=O)O	none (no result: HSF1 inh, AI-2 QS mod, HSF-1 act, PHOSPHO1 block)
Cc1ccc(S(=O)(=O)c2c(N)n(Cc3ccco3)c3nc4ccccc4nc23)cc1C	HSF-1 act 72.5
Cc1ccc2c(CN(C)Cc3cccc(Cl)c3)cc(=O)oc2c1C	none (no result: ALR inh)
COc1cccc(CN2CCNC(=O)C2CC(=O)N(Cc2cnn(C)c2)C(C)C)c1 (configuration not stated)	none
Cc1ccc(N(Cc2cc3ccc(C)cc3[nH]c2=O)C(=O)c2cccs2)cc1	HSF1 inh -85
CCN(C(=O)c1cccs1)C1CCS(=O)(=O)C1 (configuration not stated)	none (no result: HCV core dimer, PHOSPHO1 block, ALR inh)
CC(CCc1ccccc1)NC(=O)CN1CCN(c2ccc(O)cc2)CC1 (configuration not stated)	ALR inh 100
CCOC(=O)C(=O)/C(C#N)=C/Nc1ccccc1	HSF-1 act 51.9
Cc1cc(NC(=O)c2ccccc2)n(-c2ccccc2)n1	none
CO[C@H]1C=CO[C@@]2(C)Oc3c(C)c(O)c4c(O)c(c5c(nc6cc(C)ccn65)c4c3C2=O)NC(=O)C(C)=CC=C[C@H](C)[C@H](O)[C@@H](C)[C@@H](O)[C@@H](C)[C@H](OC(C)=O)[C@@H]1C	AI-2 QS mod -219 (no result: HCV core dimer, ALR inh)
O=[N+]([O-])c1ccc(/C=[N+](\[O-])[C@@H]2CCCC[C@@H]2/[N+]([O-])=C/c2ccc([N+](=O)[O-])o2)o1	HSF-1 act 71
Cc1ccc2c(c1)N(CC(=O)NCc1cccs1)C(=O)CO2	none
COc1ccc(C(=O)c2ccc(N(C)C)cc2)c(OC)c1	ALR inh 96
CCOCCCNCC(=O)NCC1CCCCC1	none
S=C1NC2=C(CCCC2=C2SCCS2)C(c2ccccc2)N1 (configuration not stated)	HCV core dimer 46
COc1cc(OC)cc(C(=O)NCc2ccc3c(c2)OCO3)c1	none
Cc1ncc([N+](=O)[O-])n1Cc1ccc(Br)cc1	none
COc1ccccc1N1C(=O)c2cccc3cccc(c23)C1=O	none (no result: PHOSPHO1 block)
O=C(Nc1ccccc1[N+](=O)[O-])c1cccc(N2C(=O)CCC2=O)c1	HSF-1 act 54
Cc1cccc(C(=O)NCC(=O)OCCOc2ccccc2Cl)c1	none (no result: PHOSPHO1 block)
Cc1cc(C)c(CN2CCN(Cc3ccc(C)o3)C(CCO)C2)c(-n2cccn2)c1 (configuration not stated)	none
COc1ccc(Nc2nc(N)nc(CSc3nnc(N)s3)n2)cc1	none
Cc1cc(N2CCC(C)CC2)c(F)cc1[N+](=O)[O-]	none
CC(C)(C)c1ccc(OCC(=O)NCC(c2cccs2)N2CCOCC2)cc1 (configuration not stated)	none (no result: PHOSPHO1 block)
O=C(N/N=C\c1ccc(-c2ccccc2[N+](=O)[O-])o1)C1COc2ccccc2O1 (configuration not stated)	ALR inh 75
CNS(=O)(=O)c1ccc2c(c1)C(=O)c1cc(S(=O)(=O)NC)ccc1CC2	none (no result: HSF1 inh, AI-2 QS mod, HCV core dimer, HSF-1 act, PHOSPHO1 block)
O=[N+]([O-])c1ccccc1/C=C/C=N/n1c(-c2ccccc2F)n[nH]c1=S	ALR inh 98
COc1ccc(-n2cc(-c3ccccc3)[nH]c2=S)c(OC)c1	ALR inh 90
CC(=O)C1=C(C)OC2(O)c3ccccc3C(=O)C12O (configuration not stated)	HSF-1 act 59 (no result: AI-2 QS mod)
CCOc1cccc(CNCc2ccncc2)c1	PHOSPHO1 block 62 (no result: HCV core dimer)
COc1ccc(/C=C2\Oc3cc(OC(=O)N4CCOCC4)ccc3C2=O)cc1	none
O=S(=O)(Nc1ccc(O)cc1)c1cccc2cccnc12	ALR inh 101
CCC(C)NC(=O)COC(=O)c1oc2ccccc2c1CSc1ccc(Cl)cc1 (configuration not stated)	none
Cc1csc(SCC(=O)Nc2nccs2)n1	none (no result: PHOSPHO1 block)
O=C(CSCCc1ccccn1)Nc1cccnc1Cl	none
O=C(c1ccc(-n2ccnc2)cc1)N1CCCC(CO)(Cc2cccc(Cl)c2)C1 (configuration not stated)	none
CCN1CCN(CCCNC(=O)c2ccc3c(c2)N(Cc2ccccc2)CCS3)CC1	ALR inh 99
OCCCn1c(-c2ccccc2)csc1=Nc1ccccc1	none
COc1ccc(/C(N)=N/OC(=O)c2ccco2)cc1OC	none
O=C(N/N=C/c1ccc2c(c1)OCO2)c1ccc2c(c1)OCO2	none
C/C(=C\C(=O)OCCCCCCCCC(=O)O)C[C@@H]1OC[C@H](C[C@@H]2O[C@H]2[C@@H](C)[C@H](C)O)[C@@H](O)[C@H]1O	AI-2 QS mod -172.6 (no result: PHOSPHO1 block)
Cc1ccc(OCC(=O)NNc2c3ccccc3nc3ccccc23)cc1	ALR inh 96
COc1cc(/C=C/C(=O)N2CCOCC2)ccc1OCc1ccccc1	HSF-1 act 75 (no result: ALR inh)
O=C1c2ccccc2C(=O)N1CC1CCCO1 (configuration not stated)	none
CCOC(=O)C1CCN(C(=O)c2ccc(OCC(=O)Nc3cccc(C(F)(F)F)c3)c(OC)c2)CC1	none (no result: PHOSPHO1 block)
CC(=O)NCCCc1c[nH]c2ccc(Cl)cc12	ALR inh 98
Cc1c(Cl)cccc1N(Cc1ccc(C(=O)O)cc1)S(=O)(=O)c1ccccc1	none
CCc1c(C(=O)N/N=C/c2ccc(OCc3ccc(F)cc3)c(OC)c2)nnn1-c1nonc1N	HSF-1 act 57 (no result: ALR inh)
O=C(CN1C(=O)C(=O)N(C2CCCC2)C1=O)Nc1ccc(N2CCOCC2)cc1	none
Cc1ccc(N2CCN(S(=O)(=O)c3nnc(NC(=O)c4ccco4)s3)CC2)cc1	ALR inh 97.1
Cc1nc([N+](=O)[O-])c(Sc2nc3ccccc3[nH]2)n1Cc1ccccc1	HSF-1 act 56
COc1ccc(Cl)cc1NC(=S)NNC(=O)C1(C)CC1(Cl)Cl (configuration not stated)	none
O=c1[nH]c(=O)n([C@H]2C[C@H](O)[C@@H](CO)O2)cc1F	AI-2 QS mod -99
COc1ccc(S(=O)(=O)N2CCN(CC(=O)Nc3cccc(OC)c3)CC2)cc1	none
Cc1ccc(C)c(N2CCN(CCN3CCCCC3)CC2)c1	HSF1 inh -57
Cc1ccc(NC(=O)CN(C)C(=O)c2ccc(C(F)(F)F)cc2)cc1	none
CN(C)c1ccnc2sc(C(N)=O)c(N)c12	PHOSPHO1 block 61
COc1ccc(C(=O)O)cc1S(=O)(=O)NCCc1ccccn1	none (no result: ALR inh)
O=C(NC(=S)N1CCN(c2c(Cl)cccc2[N+](=O)[O-])CC1)c1cccs1	HSF1 inh -94.9 (no result: ALR inh)
Cc1ccccc1OCC(=O)Nc1nc2ccccc2[nH]1	none
Cc1cnc(C(=O)Nc2ccc(C(=O)N3CCCCC3)cc2)cn1	ALR inh 99.9
CSC(=Nc1ccccc1)C1=C(O)COC1=O	ALR inh 97
CC(=O)c1c(O)cc(=O)oc1-c1ccc(C)cc1	none (no result: PHOSPHO1 block)

Bioassay records as filed in PubChem BioAssay.
